Results reported in ChEMBL document CHEMBL5696442, “Discovery of type II inhibitors of TGFβ-activated kinase 1 (TAK1) and mitogen-activated protein kinase kinase kinase kinase 2 (MAP4K2)” (J Med Chem, 2015).

Legend:
[1] = target: T1, Interleukin-1 receptor-associated kinase 4 (Homo sapiens) (UniProt Q9NWZ3); assay: Inhibition of IRAK4 Lys2 labeling site in human Huh-7 cells at 1 uM by KiNativ Profiling analysis relative to control; type: cell-based
T1 sequence (whole entry): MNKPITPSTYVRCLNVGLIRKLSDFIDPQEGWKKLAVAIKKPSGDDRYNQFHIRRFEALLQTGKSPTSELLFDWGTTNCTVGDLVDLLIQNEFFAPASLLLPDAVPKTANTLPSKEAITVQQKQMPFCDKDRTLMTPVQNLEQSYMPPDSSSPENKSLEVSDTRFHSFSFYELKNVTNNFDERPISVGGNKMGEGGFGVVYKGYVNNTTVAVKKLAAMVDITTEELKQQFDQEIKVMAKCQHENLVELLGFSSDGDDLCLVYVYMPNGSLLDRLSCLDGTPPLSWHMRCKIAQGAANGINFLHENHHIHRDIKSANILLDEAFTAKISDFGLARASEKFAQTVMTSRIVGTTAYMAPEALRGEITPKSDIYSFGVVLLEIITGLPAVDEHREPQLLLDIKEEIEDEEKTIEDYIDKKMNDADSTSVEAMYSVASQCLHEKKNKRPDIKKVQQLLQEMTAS

[2] = target: Serine/threonine-protein kinase 4 (Homo sapiens) (UniProt Q13043); assay: Inhibition of MST1 Lys1 labeling site harbouring AIHKETGQIVAIKQVPVESDLQEIIK in human Huh-7 cells at 1 uM by KiNativ Profiling analysis relative to control
Serine/threonine-protein kinase 4 (Homo sapiens), sequence (Q13043 whole entry, looked up): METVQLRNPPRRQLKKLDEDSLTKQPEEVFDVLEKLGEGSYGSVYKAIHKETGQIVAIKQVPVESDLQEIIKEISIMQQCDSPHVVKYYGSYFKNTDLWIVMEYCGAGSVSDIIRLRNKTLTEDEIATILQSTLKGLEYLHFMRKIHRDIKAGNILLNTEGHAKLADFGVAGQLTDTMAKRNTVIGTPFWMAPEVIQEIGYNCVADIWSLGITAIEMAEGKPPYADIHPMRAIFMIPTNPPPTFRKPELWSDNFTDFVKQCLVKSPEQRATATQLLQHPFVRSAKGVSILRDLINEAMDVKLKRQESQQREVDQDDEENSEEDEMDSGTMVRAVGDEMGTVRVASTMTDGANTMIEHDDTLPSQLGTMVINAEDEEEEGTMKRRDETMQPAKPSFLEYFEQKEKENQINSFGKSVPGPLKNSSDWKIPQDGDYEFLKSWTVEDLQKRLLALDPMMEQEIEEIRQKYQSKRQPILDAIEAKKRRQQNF

[3] = target: Mitogen-activated protein kinase 8 (Homo sapiens, UniProt P45983); assay: Inhibition of JNK1 (unknown origin) at 10 uM by Ambit Kinomescan binding assay relative to control
Mitogen-activated protein kinase 8, sequence (P45983 whole entry): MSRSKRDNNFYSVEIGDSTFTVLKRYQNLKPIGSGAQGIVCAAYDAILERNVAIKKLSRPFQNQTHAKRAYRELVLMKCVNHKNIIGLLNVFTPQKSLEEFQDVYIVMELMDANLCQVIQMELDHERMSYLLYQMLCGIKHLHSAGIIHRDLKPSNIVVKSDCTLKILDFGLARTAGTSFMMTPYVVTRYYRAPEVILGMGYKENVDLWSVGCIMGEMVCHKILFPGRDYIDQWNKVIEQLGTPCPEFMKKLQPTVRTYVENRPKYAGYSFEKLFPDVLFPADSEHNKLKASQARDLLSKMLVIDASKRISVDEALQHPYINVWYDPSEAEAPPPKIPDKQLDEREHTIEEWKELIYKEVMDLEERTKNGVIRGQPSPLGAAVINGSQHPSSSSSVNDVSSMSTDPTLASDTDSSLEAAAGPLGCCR

[4] = target: Rho-associated protein kinase 1 (Homo sapiens) (UniProt Q13464); assay: Inhibition of ROCK1 Lys2 labeling site in human A-375 cells at 0.5 uM by KiNativ Profiling analysis relative to control; type: cell-based
Rho-associated protein kinase 1 (Homo sapiens), sequence (Q13464 2-1354 limits assumed): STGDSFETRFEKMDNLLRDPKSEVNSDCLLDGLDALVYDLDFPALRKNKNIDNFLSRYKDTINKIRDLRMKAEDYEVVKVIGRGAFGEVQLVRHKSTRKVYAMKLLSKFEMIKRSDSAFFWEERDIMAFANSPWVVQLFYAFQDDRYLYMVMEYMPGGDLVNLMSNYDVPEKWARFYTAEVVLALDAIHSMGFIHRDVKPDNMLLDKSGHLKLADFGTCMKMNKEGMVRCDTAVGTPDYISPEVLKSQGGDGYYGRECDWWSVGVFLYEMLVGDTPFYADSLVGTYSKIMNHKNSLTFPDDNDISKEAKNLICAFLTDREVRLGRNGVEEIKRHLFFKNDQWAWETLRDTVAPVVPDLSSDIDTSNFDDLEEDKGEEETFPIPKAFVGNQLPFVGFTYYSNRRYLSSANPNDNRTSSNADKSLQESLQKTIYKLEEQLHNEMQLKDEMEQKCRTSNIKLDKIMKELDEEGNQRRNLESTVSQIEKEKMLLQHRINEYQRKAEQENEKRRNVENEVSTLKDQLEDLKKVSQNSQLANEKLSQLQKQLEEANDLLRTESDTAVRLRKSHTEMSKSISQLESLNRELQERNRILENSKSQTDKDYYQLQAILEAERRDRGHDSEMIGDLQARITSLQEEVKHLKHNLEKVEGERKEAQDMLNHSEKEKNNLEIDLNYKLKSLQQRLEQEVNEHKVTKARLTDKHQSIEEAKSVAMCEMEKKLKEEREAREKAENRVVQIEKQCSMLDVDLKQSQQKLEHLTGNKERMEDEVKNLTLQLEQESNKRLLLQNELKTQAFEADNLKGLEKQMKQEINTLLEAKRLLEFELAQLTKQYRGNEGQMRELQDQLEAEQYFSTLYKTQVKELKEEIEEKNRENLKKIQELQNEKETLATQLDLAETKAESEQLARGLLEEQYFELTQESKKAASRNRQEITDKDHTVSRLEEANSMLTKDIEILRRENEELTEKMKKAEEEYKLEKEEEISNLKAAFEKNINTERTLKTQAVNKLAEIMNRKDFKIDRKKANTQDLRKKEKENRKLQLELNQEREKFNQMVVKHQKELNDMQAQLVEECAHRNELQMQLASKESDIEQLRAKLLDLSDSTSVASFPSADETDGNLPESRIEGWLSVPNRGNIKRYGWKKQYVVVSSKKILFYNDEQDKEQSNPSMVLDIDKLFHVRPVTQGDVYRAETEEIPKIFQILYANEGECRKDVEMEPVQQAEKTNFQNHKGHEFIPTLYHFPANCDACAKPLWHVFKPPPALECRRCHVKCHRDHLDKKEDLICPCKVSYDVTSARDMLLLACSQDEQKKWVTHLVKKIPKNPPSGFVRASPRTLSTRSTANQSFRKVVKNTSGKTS
How it was run: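 Live A375 melanoma cells were treated with compound at 5 or 0.5 μM, then lysed. Lysates were labeled with a lysine-reactive ATP or ADP-biotin probe. Read-out was the compound's protection of kinase labeling sites from probe labeling (KiNativ).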

293-IL-1R = assay: Inhibition of IL-1alpha induced p38 phosphorylation level in human 293-IL-1R cells preincubated for 1 hr followed by IL-1 alpha stimulation and measured after 30 mins by Western blot analysis; type: functional, cell-based; settings: dose 0.01-10 µM
[5] = target: Calcium/calmodulin-dependent protein kinase kinase 2 (Homo sapiens) (UniProt Q96RR4); assay: Inhibition of CaMKK2 Lys1 labeling site in human A-375 cells at 0.5 uM by KiNativ Profiling analysis relative to control; type: cell-based
Calcium/calmodulin-dependent protein kinase kinase 2 (Homo sapiens), sequence (Q96RR4 2-588 limits assumed): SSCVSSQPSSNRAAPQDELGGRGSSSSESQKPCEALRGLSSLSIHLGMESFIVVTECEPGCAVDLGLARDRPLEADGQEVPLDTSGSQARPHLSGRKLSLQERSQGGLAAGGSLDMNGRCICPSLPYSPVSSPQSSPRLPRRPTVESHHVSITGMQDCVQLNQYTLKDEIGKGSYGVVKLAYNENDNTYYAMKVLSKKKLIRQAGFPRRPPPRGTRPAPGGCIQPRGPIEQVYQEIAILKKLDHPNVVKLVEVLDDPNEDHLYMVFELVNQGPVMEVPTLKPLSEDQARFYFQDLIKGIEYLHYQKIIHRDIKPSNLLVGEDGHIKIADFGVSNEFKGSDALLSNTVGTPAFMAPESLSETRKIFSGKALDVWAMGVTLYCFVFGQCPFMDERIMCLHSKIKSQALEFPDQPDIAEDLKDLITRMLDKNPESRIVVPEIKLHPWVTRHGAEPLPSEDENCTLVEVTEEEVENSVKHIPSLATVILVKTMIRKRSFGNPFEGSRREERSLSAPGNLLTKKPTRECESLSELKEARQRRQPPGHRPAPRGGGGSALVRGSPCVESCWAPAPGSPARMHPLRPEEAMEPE

[6] = target: Serine/threonine-protein kinase VRK2 (Homo sapiens) (UniProt Q86Y07); assay: Inhibition of VRK2 Lys2 labeling site in human A-375 cells at 0.5 uM by KiNativ Profiling analysis relative to control; type: cell-based
Serine/threonine-protein kinase VRK2 (Homo sapiens), sequence (Q86Y07 whole entry): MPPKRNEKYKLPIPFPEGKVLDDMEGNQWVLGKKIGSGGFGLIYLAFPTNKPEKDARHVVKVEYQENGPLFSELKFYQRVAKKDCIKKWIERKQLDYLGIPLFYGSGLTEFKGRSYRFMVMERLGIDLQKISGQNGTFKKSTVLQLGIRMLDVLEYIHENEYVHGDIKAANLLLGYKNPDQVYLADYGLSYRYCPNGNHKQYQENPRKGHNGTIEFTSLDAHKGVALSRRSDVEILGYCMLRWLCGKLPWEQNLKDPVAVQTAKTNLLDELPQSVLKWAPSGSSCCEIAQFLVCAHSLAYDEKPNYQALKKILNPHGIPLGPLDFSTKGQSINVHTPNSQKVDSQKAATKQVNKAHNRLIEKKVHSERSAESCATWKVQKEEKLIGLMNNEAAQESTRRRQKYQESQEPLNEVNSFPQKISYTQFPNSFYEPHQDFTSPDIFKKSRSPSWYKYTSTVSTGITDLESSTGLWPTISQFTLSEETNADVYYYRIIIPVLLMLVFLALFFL

[7] = target: T2, Serine/threonine-protein kinase TBK1 (Homo sapiens) (UniProt Q9UHD2); assay: Inhibition of TBK1 Lys2 labeling site in human A-375 cells at 5 uM by KiNativ Profiling analysis relative to control; type: cell-based
T2 sequence (whole entry): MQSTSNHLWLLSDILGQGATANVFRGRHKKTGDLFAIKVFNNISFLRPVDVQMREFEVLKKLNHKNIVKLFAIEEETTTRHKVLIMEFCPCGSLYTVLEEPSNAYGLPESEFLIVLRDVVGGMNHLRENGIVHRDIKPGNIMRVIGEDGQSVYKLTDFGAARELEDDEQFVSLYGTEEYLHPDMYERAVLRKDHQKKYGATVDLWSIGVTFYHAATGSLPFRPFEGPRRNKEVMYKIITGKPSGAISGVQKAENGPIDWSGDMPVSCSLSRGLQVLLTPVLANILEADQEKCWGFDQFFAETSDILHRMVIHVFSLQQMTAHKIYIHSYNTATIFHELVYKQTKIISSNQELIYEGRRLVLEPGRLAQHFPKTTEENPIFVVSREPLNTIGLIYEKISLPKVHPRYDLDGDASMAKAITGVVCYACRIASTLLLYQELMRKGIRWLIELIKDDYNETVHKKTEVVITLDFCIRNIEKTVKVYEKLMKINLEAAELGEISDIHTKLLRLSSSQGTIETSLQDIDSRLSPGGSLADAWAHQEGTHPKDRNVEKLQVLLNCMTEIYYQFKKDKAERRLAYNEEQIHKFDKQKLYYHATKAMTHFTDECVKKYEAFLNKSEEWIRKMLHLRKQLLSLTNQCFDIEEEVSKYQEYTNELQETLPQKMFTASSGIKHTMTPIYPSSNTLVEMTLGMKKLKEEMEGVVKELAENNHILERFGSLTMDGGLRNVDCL

[8] = target: T3, Serine/threonine-protein kinase D3 (Homo sapiens) (UniProt O94806); assay: Inhibition of PKD3 Lys2 labeling site in human A-375 cells at 5 uM by KiNativ Profiling analysis relative to control; type: cell-based
T3 sequence (whole entry): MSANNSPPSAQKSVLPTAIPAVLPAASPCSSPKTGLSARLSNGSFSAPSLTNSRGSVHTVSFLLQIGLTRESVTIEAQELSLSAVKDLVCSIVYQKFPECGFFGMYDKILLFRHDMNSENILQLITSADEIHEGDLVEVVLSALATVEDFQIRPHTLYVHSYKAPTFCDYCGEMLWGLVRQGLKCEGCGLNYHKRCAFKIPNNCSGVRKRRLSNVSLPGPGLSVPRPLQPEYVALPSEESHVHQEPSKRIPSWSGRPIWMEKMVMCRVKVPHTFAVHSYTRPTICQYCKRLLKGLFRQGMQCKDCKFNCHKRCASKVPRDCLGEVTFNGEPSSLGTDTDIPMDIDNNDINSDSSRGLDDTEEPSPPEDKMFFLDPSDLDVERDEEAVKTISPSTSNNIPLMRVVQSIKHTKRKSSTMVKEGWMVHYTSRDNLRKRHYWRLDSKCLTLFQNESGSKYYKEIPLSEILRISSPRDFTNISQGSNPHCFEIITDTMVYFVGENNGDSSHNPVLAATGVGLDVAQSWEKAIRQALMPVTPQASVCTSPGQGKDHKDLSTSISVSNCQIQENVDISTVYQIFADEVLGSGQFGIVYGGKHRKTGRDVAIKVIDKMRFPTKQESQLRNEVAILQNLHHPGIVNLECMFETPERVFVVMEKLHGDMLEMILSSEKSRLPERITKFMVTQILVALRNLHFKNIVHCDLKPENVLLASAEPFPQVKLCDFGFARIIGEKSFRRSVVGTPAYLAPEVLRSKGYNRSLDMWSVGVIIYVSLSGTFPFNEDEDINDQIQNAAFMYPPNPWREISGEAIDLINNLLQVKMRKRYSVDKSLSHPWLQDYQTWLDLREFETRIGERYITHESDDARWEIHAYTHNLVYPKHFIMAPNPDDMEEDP

[9] = tested on: Receptor-type tyrosine-protein kinase FLT3 (Homo sapiens), P36888 [R834Q]; assay: Inhibition of FLT3 R834Q mutant (unknown origin) at 1 uM by Ambit Kinomescan binding assay relative to control; values are per cent of control

CNc1cc(Oc2cc(C(=O)Nc3cc(N4CCN(C)CC4)cc(C(F)(F)F)c3)ccc2C)ncn1
inhibition [1]: 0.4%
inhibition [2]: 9.9%

CCN1CCN(Cc2ccc(NC(=O)c3ccc(C)c(Oc4ccnc5[nH]ccc45)c3)cc2C(F)(F)F)CC1
inhibition [3]: 0%
inhibition [4]: 2.3%
inhibition (293-IL-1R): Dose-Dependent Effect
inhibition [5]: 6.3%

CCN1CCN(Cc2ccc(NC(=O)c3ccc(C)c(/C=C/c4cnc5[nH]ccc5c4OC)c3)cc2C(F)(F)F)CC1
inhibition [6]: 28.5%
inhibition [7]: 37.6%
inhibition [8]: 7.3%
residual activity [9]: 7.4%
